Experiment [1] deals with PI3-kinase p110-alpha/p85-alpha (Homo sapiens, UniProt P42336). Nature of the experiment: Inhibition of recombinant human full length His-tagged PI3K p110alpha/p85alpha expressed in baculovirus expression system coexpressing PIK3R1 by TR-FRET assay. In short, it runs like this:
(§1)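 PI3K isoform activity by fluorescence-based Adapta TR-FRET kinase assay. Values are the average of 3 experiments, each run in duplicate, given as mean ± SEM.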
For orientation: In TR-FRET formats the signal depends on donor and acceptor labels being close together.

In experiment [2] the target is PI3-kinase p110-delta/p85-alpha (Homo sapiens, UniProt O00329). Nature of the experiment: Inhibition of recombinant human full length His-tagged PI3K p110delta/p85alpha expressed in baculovirus expression system coexpressing PIK3R1 by TR-FRET assay. An outline of the steps:
as §1

For the next experiment, the species on record is Homo sapiens. Nature of the experiment: Inhibition of PI3K in human A375 cell lysate assessed as reduction in Akt phosphorylation at Ser473 residue at 20 uM after 1 hr by Western blot analysis. An outline of the steps: (§2)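 A375 cells (constitutive MEK1/PI3K pathway activation) incubated 1 h with compound at 20 µM against equimolar DMSO. Lysates immunoblotted: ERK1/2 phosphorylation for MEK1 activity, AKT Ser473 phosphorylation for PI3K activity.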
In general terms: Immunoblotting shows a protein as a band on a membrane.

Experiment [3] deals with T1, Dual specificity mitogen-activated protein kinase kinase 1 (Homo sapiens, UniProt Q02750). Nature of the experiment: Inhibition of recombinant human GST-tagged MEK1 expressed in baculovirus infected Sf9 insect cells using inactive ERK2 as substrate preincubated for 30 mins followed by substrate addition measured after 2 hrs by kinase-glo reagent based bioluminescence assay.

For experiment [4], the system named is A-375. Nature of the experiment: Antitumor activity against human A375 cells xenografted in athymic Foxn1nu mouse assessed as tumor growth inhibition at 400 mg/kg, qd administered via oral gavage measured after 35 days by MRI imaging analysis. Type of experiment: functional, organism-based. In short, it runs like this: (§3)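 Nude mice inoculated in the flank with 5 x 10^6 A375 cells in 100 µl. Dosing began once tumors exceeded 100 mm3, after randomization. Daily oral gavage at 400 mg/kg until sacrifice at 42 days; vehicle was 200 µl OraPlus. Tumor growth followed by MRI twice per week.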
For orientation: Xenograft models place foreign cells or tissue in a host animal.

Experiment [5] addresses T1, Dual specificity mitogen-activated protein kinase kinase 1. Nature of the experiment: Inhibition of MEK1 in human A375 cell lysate assessed as reduction in ERK1/2 phosphorylation at Thr202/Tyr204 at 20 uM after 1 hr by Western blot analysis. An outline of the steps: as §2
Experiment [6] deals with A-375. Kind of experiment: Antiproliferative activity against human A375 spheroids at 20 uM after 72 hrs by calcein AM/ethidium homodimer 1 staining based fluorescence microscopy. Type of experiment: functional, cell-based. In short, it runs like this: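 A375 melanoma spheroids exposed 72 h to compound at 20 µM; then stained with calcein AM (live, green) and ethidium homodimer-1 (dead, red). Read by fluorescence microscopy. Replicate experiments, representative images.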

Experiment [7] has as its system A-375. Kind of experiment: Antitumor activity against human A375 cells xenografted in athymic Foxn1nu mouse assessed as tumor growth inhibition at 400 mg/kg, qd administered via oral gavage for 42 days measured twice per week by MRI imaging analysis. Format: functional, organism-based. An outline of the steps:
as §3

Active and inactive are the calls of the source. No cut-off for these calls is given here.

T1 sequence (Q02750 whole entry): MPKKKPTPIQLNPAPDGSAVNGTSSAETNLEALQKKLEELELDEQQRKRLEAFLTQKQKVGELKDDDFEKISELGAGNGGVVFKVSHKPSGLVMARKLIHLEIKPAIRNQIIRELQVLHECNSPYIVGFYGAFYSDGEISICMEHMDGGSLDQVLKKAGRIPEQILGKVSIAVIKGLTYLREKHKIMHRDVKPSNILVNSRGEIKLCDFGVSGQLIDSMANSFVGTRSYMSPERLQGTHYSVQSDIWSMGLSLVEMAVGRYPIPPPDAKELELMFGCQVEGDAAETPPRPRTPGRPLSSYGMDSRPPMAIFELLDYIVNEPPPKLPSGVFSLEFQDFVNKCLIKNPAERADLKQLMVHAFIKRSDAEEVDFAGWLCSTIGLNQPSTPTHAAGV
Chain of PI3-kinase p110-alpha/p85-alpha (P27986 whole entry, canonical isoform): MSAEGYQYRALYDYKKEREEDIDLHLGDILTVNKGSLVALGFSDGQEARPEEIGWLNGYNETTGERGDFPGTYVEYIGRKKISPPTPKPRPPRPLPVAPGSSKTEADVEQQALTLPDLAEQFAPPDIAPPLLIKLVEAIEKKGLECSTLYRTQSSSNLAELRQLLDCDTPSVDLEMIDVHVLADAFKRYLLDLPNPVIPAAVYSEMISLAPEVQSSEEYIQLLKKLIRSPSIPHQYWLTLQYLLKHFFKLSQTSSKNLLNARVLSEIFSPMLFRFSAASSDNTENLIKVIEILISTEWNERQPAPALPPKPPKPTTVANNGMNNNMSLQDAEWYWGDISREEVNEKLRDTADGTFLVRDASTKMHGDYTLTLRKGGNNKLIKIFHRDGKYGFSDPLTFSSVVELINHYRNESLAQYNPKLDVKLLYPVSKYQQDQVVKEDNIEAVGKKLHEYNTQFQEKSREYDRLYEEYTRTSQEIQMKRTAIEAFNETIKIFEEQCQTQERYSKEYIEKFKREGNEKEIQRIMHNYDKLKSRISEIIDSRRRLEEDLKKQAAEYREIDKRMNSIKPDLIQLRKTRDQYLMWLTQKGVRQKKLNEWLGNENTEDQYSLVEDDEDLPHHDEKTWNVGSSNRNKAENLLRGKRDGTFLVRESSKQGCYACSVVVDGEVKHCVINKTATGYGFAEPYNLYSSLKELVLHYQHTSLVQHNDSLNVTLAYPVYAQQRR
Chain of PI3-kinase p110-alpha/p85-alpha (P42336 whole entry, canonical isoform): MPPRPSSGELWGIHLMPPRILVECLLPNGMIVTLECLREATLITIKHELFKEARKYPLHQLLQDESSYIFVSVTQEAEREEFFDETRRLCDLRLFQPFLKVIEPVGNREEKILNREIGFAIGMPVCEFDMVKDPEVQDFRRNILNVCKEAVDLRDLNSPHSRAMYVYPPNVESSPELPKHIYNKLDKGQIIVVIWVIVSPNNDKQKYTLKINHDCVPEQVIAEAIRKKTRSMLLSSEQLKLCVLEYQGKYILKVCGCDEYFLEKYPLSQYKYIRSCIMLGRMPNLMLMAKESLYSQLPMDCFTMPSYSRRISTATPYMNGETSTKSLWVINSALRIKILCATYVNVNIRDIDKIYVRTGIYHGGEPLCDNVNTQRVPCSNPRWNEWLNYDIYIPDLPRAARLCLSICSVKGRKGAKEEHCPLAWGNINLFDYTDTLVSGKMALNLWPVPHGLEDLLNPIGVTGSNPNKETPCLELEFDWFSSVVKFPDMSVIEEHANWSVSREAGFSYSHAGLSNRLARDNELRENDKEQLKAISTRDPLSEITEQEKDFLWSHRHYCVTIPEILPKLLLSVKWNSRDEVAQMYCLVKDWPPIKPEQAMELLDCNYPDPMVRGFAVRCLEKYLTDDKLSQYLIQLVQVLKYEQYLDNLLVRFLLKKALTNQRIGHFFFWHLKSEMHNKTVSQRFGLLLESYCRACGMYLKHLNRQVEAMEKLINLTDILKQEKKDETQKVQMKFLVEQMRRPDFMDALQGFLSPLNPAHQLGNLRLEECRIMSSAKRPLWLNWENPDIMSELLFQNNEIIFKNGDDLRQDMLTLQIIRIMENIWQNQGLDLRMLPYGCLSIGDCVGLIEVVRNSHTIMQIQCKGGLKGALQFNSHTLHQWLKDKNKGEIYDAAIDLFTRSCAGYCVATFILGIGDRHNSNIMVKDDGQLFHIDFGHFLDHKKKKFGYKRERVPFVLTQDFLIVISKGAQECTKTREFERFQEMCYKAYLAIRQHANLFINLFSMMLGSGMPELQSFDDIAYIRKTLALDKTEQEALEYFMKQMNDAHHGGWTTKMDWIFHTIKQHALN
Chain of PI3-kinase p110-delta/p85-alpha (P27986 whole entry): as the sequence (P27986 whole entry, canonical isoform) above
Chain of PI3-kinase p110-delta/p85-alpha (O00329 whole entry): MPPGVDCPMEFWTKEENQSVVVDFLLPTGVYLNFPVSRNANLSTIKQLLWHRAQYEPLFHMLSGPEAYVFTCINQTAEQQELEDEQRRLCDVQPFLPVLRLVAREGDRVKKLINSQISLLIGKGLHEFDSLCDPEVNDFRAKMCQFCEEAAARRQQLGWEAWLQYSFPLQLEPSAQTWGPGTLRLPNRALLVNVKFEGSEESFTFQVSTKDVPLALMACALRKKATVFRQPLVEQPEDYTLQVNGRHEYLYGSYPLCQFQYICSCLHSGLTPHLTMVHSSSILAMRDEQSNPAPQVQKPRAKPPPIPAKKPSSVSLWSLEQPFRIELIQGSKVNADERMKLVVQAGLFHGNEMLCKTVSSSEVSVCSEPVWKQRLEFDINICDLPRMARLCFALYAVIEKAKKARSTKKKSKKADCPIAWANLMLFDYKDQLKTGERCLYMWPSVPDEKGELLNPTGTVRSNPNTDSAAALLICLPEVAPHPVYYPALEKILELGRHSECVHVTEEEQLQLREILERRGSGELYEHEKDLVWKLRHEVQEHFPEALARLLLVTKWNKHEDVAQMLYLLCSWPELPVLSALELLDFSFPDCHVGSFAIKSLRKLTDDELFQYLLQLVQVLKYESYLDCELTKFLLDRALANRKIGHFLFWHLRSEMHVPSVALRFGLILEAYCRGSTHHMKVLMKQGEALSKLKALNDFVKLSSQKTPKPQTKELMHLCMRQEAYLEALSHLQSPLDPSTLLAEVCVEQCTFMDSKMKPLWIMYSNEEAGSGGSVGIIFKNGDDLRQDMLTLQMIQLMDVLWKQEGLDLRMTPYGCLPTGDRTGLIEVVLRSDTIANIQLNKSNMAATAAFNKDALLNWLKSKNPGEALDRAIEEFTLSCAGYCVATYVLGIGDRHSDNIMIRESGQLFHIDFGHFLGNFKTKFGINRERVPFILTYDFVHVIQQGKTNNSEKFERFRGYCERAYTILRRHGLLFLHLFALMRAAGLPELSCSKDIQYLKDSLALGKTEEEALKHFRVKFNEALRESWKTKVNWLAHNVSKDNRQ

For `NOCCOCCOCCOCCC(=O)N1CCN(c2nc(N3CCOCC3)nc(-n3c(C(F)F)nc4ccccc43)n2)CC1`, the IC50 (as a rule, the concentration that gives 50% inhibition) in experiment [1] was 11.5 nM; in experiment [2], 1.3 nM.
In the case of `O=C(NOCCOCCOCCOCCC(=O)N1CCN(c2nc(N3CCOCC3)nc(-n3c(C(F)F)nc4ccccc43)n2)CC1)c1ccc(F)c(F)c1Nc1ccc(I)cc1F`, the inhibition result (in the experiment listed under Homo sapiens; in experiment [5]) was “Active” in each case. For the same molecule, the IC50 in experiment [3] was found to be 182 nM; in experiment [1] it was 69.2 nM; in experiment [2], 41.7 nM. In addition, in the experiment on A-375 [4], the TGI entry is “Active”. For the same molecule, the result with A-375 [6] was Active.
For `O=C(NOCCOCCOCCOCCN1CCN(c2nc(N3CCOCC3)nc(-n3c(C(F)F)nc4ccccc43)n2)CC1)c1ccc(F)c(F)c1Nc1ccc(I)cc1F`, the inhibition entry (in the experiment listed under Homo sapiens; in experiment [5]) was “Active” in each case. The IC50 in experiment [3] worked out at 398 nM; in experiment [1], 191 nM; in experiment [2] it was 942 nM. Also, the TGI result in the experiment on A-375 [7] is “Active”. Also, the outcome with A-375 [6] was Active.
In the case of `FC(F)c1nc2ccccc2n1-c1nc(N2CCNCC2)nc(N2CCOCC2)n1`, the IC50 in experiment [1] is 180 nM; in experiment [2], 142 nM.
The corresponding values for `CC(=O)N1CCN(c2nc(N3CCOCC3)nc(-n3c(C(F)F)nc4ccccc43)n2)CC1` are 8.2 nM and 2.9 nM.

The values above are taken from ChEMBL document CHEMBL4118094, “Structure-Guided Design and Initial Studies of a Bifunctional MEK/PI3K Inhibitor (ST-168)” (ACS Med Chem Lett, 2017).
